Drawing on ChEMBL document CHEMBL1148135, “Constituents of Chinese propolis and their antiproliferative activities” (J Nat Prod, 2002), this text covers EC50 and Activity for 16 molecules.

Structures can show the parent of a compound that is named as a salt. Active and inactive are the calls of the source. The calls are words filed in the database; no cut-off is given here. Bounds are passed on as bounds.

Assay [1] in a line: Antiproliferative activity against mouse 26-L5 cells after 72 hrs by MTT assay. It is filed as functional, cell-based. Summed up:
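Murine colon 26-L5 carcinoma cells kept in RPMI with 10% fetal calf serum. 2500 cells per well were left to attach for 24 h at 37 °C under 5% CO2, then exposed for 72 h to varying concentrations in medium, from a DMSO stock (<0.1% DMSO). MTT was added for 2 h and formazan read at 550 nm. EC50 was taken from the mean of four wells.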
In general terms: Formazan colour is commonly taken as a measure of viable cells.

The next assay concerns HeLa. Briefly: Antiproliferative activity against human HeLa cells after 72 hrs by MTT assay. It is filed as functional, cell-based. Summed up:
(§1)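 Cells kept in Eagle's MEM with 10% fetal calf serum. 2500 cells per well were left to attach for 24 h at 37 °C under 5% CO2, then given varying concentrations for 72 h. Samples were dissolved in DMSO and diluted in medium (DMSO <0.1%). After 2 h with MTT, formazan was read at 550 nm. EC50 was taken from the mean of four wells.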

The next assay relates to HT-1080. The experiment in a line: Antiproliferative activity against human HT1080 cells after 72 hrs by MTT assay. It is filed as functional, cell-based. The conditions noted are these: HT-1080, 72 h. An outline of the steps: as §1
Another assay has as its system A549. Briefly: Antiproliferative activity against human A549 cells after 72 hrs by MTT assay. It is filed as functional, cell-based. The conditions noted are these: A549, 72 h. An outline of the steps:
as §1

Assay [2] is described as follows: Antiproliferative activity against mouse B16-BL6 cells after 72 hrs by MTT assay. The conditions noted are these: B16-BL6, 72 h. It is filed as functional, cell-based. Summed up: as §1
The nature of assay [3]: DPPH radical scavenging activity after 30 mins. It is filed as functional. An outline of the steps:
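Samples in EtOH were vortexed with an equal volume of DPPH solution ([…] before mixing). Absorbance was read at 520 nm after 30 min.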
In general terms: The DPPH test is a chemical assay of radical scavenging.

In general, EC50 refers to the midpoint of the concentration-response curve. Low readings indicate a more potent agent, high ones a less potent agent. On to `CC[C@H](C)C(=O)O[C@H]1C(=O)c2c(O)cc(O)cc2O[C@@H]1c1ccccc1`, for which the concentration giving a half-maximal response (EC50) worked out at 78.9 µM in assay [1]; 116 µM with HeLa; 143 µM in the assay on HT-1080; 160 µM in the assay on A549; 185 µM in assay [2].

Turning to `O=c1cc(-c2ccccc2)oc2cc(O)c(C/C=C/c3ccccc3)c(O)c12`, the EC50 (in assay [1]; in the assay with HeLa; with HT-1080; with A549; in assay [2]) was > 270 µM each time.

Consider `O=c1cc(-c2ccc(O)cc2)oc2cc(O)cc(O)c12` [APIGENIN], for which the EC50 in assay [1] was determined as 25 µM; with HeLa it was 92.7 µM; in the assay on HT-1080, 36.6 µM; in the assay on A549, 101 µM; in assay [2], 31.6 µM.

As for `O=C(/C=C/c1ccc(O)c(O)c1)OCc1ccccc1` [BENZYL CAFFEATE], the EC50 in assay [1] is 1.01 µM; in the assay on HeLa it was 2.33 µM; in the assay on HT-1080, 9.74 µM; in the assay with A549, 35 µM; in assay [2], 9.78 µM. Moreover, the outcome in assay [3] was Active.

Consider `COc1cc(/C=C/C(=O)OCc2ccccc2)ccc1O` [BENZYL FERULATE], for which the EC50 stood at 46.4 µM in assay [1]; 51.1 µM in the assay with HeLa; 46.7 µM in the assay on HT-1080; 92.8 µM in the assay with A549; 63.7 µM in assay [2].

For the molecule `O=C(/C=C/c1ccc(O)c(O)c1)OCCc1ccccc1` [CAFFEIC ACID PHENETHYL ESTER], the EC50 in assay [1] turned out to be 0.3 µM; with HeLa it was 2.36 µM; in the assay on HT-1080, 9.5 µM; in the assay on A549 it was 27.9 µM; in assay [2], 6.79 µM. Further, the outcome in assay [3] was Active.

Take `O=c1cc(-c2ccccc2)oc2cc(O)cc(O)c12` [CHRYSIN]: the EC50 in assay [1] worked out at 109 µM; in the assay with HeLa it was 111 µM; in the assay on HT-1080, 94.9 µM; with A549, 233 µM; in assay [2], 74.4 µM.

`COc1cccc2c1C(=O)c1c(O)c3c(c(O)c1C2=O)C[C@@](O)(C(=O)CO)C[C@@H]3O[C@H]1C[C@H](N)[C@H](O)[C@H](C)O1` [DOXORUBICIN HYDROCHLORIDE]: the EC50 in assay [1] was found to be 0.02 µM; in the assay on HeLa, 0.02 µM; in the assay with HT-1080, 0.02 µM; in the assay with A549, 0.04 µM; in assay [2], 0.11 µM.

Take `O=c1[nH]cc(F)c(=O)[nH]1` [FLUOROURACIL]: the EC50 was found to be 0.31 µM in assay [1]; 0.23 µM with HeLa; 1.38 µM with HT-1080; 3.61 µM in the assay on A549; 1.23 µM in assay [2].

Turning to `O=c1c(O)c(-c2ccccc2)oc2cc(O)cc(O)c12` [GALANGIN], the EC50 in assay [1] stood at 19.2 µM; in the assay with HeLa it was 79 µM; in the assay with HT-1080 it was 35.7 µM; in the assay with A549, 93.6 µM; in assay [2], 26.8 µM.

For `COc1ccc(/C=C/C(=O)O)cc1O` [ISOFERULIC ACID], the EC50 (in assay [1]; with HeLa; in the assay on HT-1080; in the assay on A549; in assay [2]) was > 515 µM in each case.

`COc1cc(O)c2c(=O)c(O)c(-c3ccccc3)oc2c1` [IZALPININ]: the EC50 in assay [1] is 30.3 µM; in the assay with HeLa it was 106 µM; in the assay with HT-1080, > 350 µM; with A549 it was > 350 µM; in assay [2], > 350 µM.

In the case of `COc1ccc(/C=C/C(=O)O)cc1OC` [O,O'-DIMETHYLCAFFEIC ACID], the EC50 (in assay [1]; in the assay on HeLa; in the assay on HT-1080; in the assay with A549; in assay [2]) was > 480 µM throughout.

For `O=C1C[C@@H](c2ccccc2)Oc2cc(O)cc(O)c21` [PINOCEMBRIN], the EC50 came to 75.6 µM in assay [1]; 108 µM in the assay with HeLa; 92.4 µM in the assay with HT-1080; 229 µM with A549; 68 µM in assay [2].

On to `COc1cc(O)c2c(c1)O[C@H](c1ccccc1)CC2=O` [PINOSTROBIN], for which the EC50 in assay [1] was 128 µM; with HeLa, 202 µM; in the assay on HT-1080, 156 µM; in the assay on A549, > 370 µM; in assay [2], 111 µM.

As to `COc1cc(O)c2c(=O)cc(-c3ccccc3)oc2c1` [TECHTOCHRYSIN], the EC50 is 273 µM in assay [1]; > 370 µM in the assay on HeLa; 358 µM in the assay on HT-1080; > 370 µM in the assay on A549; 226 µM in assay [2].
